Results: publication PMC6600871 (Nature chemical biology, 2019)
pIC50: −log10 of the molar value.

Assays:
[1] = test system: VHL-ElonginC-ElonginB (VCB) complex; assay: Isothermal titration calorimetry; type: binding, human; conditions: ITC, VCB ± SMARCA2^BD
[2] = Caco-2 permeability assay; type: in vitro ADME; conditions: human, Caco-2, pH 7.2
SK-MEL-5 cells [3] = assay: Proliferation assay; type: cell-based; conditions: Homo sapiens, SK-MEL-5, 168 h, read-out: anti-proliferative IC50, SK-MEL-5
NCI-H1703 cells = assay: Proliferation assay; type: cell-based, human; conditions: SMARCA2/4 null cell line, 7 days
SMARCA2 = SMARCA2 (Homo sapiens, UniProt P51531); assay: Protein degradation assay; type: cell-based; conditions: MV-4-11 cells, 1 µM compound
MV-4-11 cells = assay: Proliferation assay; type: cell-based, human; conditions: read-out: anti-proliferative IC50, MV-4-11; cell viability after 7 days
PBRM1 = PBRM1 (Homo sapiens, UniProt Q86U86); assay: Protein degradation assay, PBRM1 in NCI-H1568 cells; type: cell-based; conditions: read-out: DC50 PBRM1, 18 h
Procedure, shortened: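 Cells seeded at 20000/well in 24-well plates and held overnight at 37 °C. Test compound added from DMSO stock (DMSO normalised), 18 h at 37 °C. Lysed 30 min on ice in 1% Triton, 350 mM KCl, 10 mM Tris pH 7.4, 10 mM DTT, benzonase, protease/phosphatase inhibitors. Target protein quantified by WES capillary electrophoresis, normalised to GAPDH. Two independent experiments.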

SMARCA4 = SMARCA4 (Homo sapiens, UniProt P51532); assay: Protein degradation assay; type: cell-based; conditions: MV-4-11 cells, 1 µM compound
SK-MEL-5 cells [4] = assay: Real-time apoptosis measurement; type: cell-based, human; conditions: SK-MEL-5, 0.3 µM, comparable to doxorubicin (1 µM)
SMARCA2^BD = SMARCA2^BD (Homo sapiens, UniProt P51531); type: binding
[5] = test system: panel of cancer cell lines; assay: Proliferation of a panel of cancer cell lines; type: cell-based, human; conditions: all cell lines tested
[6] = test system: proteome of MV-4-11 cells; assay: TMT labelling mass spectrometry proteomics in MV-4-11 cells; type: cell-based, human; conditions: 333 nM, 8 h

Sequence of PBRM1 (Q86U86 whole entry): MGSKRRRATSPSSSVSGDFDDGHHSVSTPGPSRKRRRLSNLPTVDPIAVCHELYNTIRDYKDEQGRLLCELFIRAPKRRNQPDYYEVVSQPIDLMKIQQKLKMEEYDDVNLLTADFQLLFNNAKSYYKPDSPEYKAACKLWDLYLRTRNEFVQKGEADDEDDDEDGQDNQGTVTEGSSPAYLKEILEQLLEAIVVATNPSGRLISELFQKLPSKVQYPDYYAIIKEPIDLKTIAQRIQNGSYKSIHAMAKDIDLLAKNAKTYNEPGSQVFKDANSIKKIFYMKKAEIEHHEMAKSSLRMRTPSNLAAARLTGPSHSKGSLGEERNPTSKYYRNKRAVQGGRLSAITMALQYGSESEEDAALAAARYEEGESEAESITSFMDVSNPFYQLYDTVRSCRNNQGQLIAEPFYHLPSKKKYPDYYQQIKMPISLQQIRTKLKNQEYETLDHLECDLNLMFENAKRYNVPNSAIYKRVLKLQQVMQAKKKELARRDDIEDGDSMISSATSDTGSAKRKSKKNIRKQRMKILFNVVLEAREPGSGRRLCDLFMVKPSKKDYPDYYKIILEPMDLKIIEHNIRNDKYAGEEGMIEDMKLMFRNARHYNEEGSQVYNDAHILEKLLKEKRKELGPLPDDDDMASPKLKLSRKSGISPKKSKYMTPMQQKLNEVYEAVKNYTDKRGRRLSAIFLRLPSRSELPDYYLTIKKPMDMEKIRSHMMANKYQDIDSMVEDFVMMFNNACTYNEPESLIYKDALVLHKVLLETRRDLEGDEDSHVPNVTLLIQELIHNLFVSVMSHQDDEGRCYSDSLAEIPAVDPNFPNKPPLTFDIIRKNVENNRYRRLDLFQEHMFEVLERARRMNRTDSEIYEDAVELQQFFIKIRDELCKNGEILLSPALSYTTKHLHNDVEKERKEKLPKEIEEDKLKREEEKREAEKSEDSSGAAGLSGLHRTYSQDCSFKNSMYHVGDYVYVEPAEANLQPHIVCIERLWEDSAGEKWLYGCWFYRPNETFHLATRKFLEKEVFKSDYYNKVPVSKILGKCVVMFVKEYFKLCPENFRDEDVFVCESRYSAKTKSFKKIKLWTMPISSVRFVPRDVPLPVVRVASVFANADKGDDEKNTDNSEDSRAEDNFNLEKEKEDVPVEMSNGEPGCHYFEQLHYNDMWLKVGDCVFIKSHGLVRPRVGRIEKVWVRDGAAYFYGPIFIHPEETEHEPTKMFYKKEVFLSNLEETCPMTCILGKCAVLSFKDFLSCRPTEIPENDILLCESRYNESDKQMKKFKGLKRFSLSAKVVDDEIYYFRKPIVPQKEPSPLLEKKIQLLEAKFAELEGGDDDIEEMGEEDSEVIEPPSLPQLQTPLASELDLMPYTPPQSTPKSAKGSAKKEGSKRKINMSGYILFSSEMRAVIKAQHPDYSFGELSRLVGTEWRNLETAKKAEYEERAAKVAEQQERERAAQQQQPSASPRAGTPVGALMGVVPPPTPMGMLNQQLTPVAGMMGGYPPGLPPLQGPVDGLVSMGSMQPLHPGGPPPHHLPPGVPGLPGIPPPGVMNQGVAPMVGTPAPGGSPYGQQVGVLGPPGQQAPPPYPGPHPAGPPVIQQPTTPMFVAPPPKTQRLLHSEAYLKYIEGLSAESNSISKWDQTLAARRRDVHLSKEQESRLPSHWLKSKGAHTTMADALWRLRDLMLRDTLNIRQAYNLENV
Sequence of SMARCA4 (P51532 whole entry): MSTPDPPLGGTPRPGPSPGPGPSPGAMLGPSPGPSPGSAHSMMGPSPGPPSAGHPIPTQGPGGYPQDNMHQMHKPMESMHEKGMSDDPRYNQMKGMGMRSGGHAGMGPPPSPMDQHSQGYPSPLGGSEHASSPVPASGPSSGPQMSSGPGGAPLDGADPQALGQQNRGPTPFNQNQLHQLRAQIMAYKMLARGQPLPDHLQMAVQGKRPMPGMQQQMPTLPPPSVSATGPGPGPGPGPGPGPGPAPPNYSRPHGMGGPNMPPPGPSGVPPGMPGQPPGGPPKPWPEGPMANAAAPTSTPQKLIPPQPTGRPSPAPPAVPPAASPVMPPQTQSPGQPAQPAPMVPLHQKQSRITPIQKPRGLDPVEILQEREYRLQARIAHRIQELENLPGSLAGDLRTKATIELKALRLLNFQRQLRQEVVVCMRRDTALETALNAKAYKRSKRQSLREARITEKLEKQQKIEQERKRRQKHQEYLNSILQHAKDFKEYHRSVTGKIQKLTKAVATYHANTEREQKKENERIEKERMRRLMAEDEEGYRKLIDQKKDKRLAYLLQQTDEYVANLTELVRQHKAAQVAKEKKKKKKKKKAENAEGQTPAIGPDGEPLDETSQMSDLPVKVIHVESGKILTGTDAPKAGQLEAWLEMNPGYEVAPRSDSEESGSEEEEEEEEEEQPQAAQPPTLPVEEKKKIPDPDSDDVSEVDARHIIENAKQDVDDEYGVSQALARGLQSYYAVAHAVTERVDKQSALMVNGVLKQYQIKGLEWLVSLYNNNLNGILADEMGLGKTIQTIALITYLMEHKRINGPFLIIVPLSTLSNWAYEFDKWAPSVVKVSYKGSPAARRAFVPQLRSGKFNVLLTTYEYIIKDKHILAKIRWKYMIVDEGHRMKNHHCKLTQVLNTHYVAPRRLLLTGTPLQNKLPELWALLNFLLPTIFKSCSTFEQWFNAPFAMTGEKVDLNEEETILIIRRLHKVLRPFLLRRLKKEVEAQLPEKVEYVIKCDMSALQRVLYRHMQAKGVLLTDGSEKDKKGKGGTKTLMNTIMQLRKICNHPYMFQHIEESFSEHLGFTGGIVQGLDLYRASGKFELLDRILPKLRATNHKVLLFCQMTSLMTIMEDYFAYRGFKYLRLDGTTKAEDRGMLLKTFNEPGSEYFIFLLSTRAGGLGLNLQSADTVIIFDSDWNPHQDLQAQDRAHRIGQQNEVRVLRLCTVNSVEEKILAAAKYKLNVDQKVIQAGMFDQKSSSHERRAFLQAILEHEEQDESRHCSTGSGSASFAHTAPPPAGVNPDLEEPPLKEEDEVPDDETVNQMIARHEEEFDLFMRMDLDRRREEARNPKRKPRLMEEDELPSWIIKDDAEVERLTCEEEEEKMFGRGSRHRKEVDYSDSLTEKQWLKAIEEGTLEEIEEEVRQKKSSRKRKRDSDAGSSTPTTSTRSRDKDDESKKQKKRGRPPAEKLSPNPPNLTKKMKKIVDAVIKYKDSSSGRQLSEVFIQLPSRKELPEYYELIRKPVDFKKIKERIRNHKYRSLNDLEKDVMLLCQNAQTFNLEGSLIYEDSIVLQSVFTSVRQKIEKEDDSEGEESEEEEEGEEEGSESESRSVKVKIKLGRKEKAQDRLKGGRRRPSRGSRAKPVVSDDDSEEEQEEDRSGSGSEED

Row | cooperativity α (binary KD/ternary KD) [1] | Papp B→A at 2 h [2] | pIC50 (SK-MEL-5 cells [3]) | time to half maximal degradation of SMARCA2 (SMARCA2) | pIC50 (MV-4-11 cells) | efflux ratio [2] | DC50 (PBRM1) | time to half maximal degradation of SMARCA4 (SMARCA4) | pIC50 (SMARCA2^BD) | Structure (SMILES) | anti-proliferative effect in NCI-H1703 (NCI-H1703 cells) | caspase activity / apoptosis (SK-MEL-5 cells [4]) | anti-proliferative effect across cell lines tested [5] | effect on cellular proteome [6]
1 | 4.8 | 20.7 ×10⁻⁶ cm/s |  |  |  |  |  |  |  | Cc1ncsc1-c1ccc(CNC(=O)[C@@H]2C[C@@H](O)CN2C(=O)[C@@H](NC(=O)C2(F)CC2)C(C)(C)C)c(OCCOCCOCCN2CCN(c3cc(-c4ccccc4O)nnc3N)CC2)c1 [PROTAC 1, (2S,4R)-N-(2-(2-(2-(2-(4-(3-amino-6-(2-hydroxyphenyl)pyridazin-4-yl)piperazin-1-yl)ethoxy)ethoxy)ethoxy)-4-(4-methylthiazol-5-yl)benzyl)-1-((S)-2-(1-fluorocyclopropane-1-carboxamido)-3,3-dimethylbutanoyl)-4-hydroxypyrrolidine-2-carboxamide] |  |  |  | 
2 |  |  | < 5.00 |  |  |  |  |  |  | Cc1ncsc1-c1ccc(CNC(=O)[C@@H]2C[C@H](O)CN2C(=O)[C@@H](NC(=O)C2(F)CC2)C(C)(C)C)c(OCCOc2ccc(CN3CCN(c4cc(-c5ccccc5O)nnc4N)CC3)cc2)c1 [cis-ACBI1, (2S,4S)-N-(2-(2-(4-((4-(3-amino-6-(2-hydroxyphenyl)pyridazin-4-yl)piperazin-1-yl)methyl)phenoxy)ethoxy)-4-(4-methylthiazol-5-yl)benzyl)-1-((S)-2-(1-fluorocyclopropane-1-carboxamido)-3,3-dimethylbutanoyl)-4-hydroxypyrrolidine-2-carboxamide] | no anti-proliferative effects |  |  | 
3 |  |  | 7.11 | < 2 h | 7.54 | 1.7 | 15.6 nM | < 2 h | 6.11 | Cc1ncsc1-c1ccc(CNC(=O)[C@@H]2C[C@@H](O)CN2C(=O)[C@@H](NC(=O)C2(F)CC2)C(C)(C)C)c(OCCOc2ccc(CN3CCN(c4cc(-c5ccccc5O)nnc4N)CC3)cc2)c1 [ACBI1, (2S,4R)-N-(2-(2-(4-((4-(3-amino-6-(2-hydroxyphenyl)pyridazin-4-yl)piperazin-1-yl)methyl)phenoxy)ethoxy)-4-(4-methylthiazol-5-yl)benzyl)-1-((S)-2-(1-fluorocyclopropane-1-carboxamido)-3,3-dimethylbutanoyl)-4-hydroxypyrrolidine-2-carboxamide] | no anti-proliferative effects | increased caspase activity | potent anti-proliferative effects | significant knockdown of SMARCA2, SMARCA4 and PBRM1 with minimal down-regulation of other proteins across the proteome
